ChEMBL document CHEMBL3862037 (J Med Chem, 2016)

Columns and labels:
D(2) dopamine receptor [1] = target: T1, D(2) dopamine receptor (Homo sapiens, UniProt P14416); assay: Displacement of [3H]N-methylspiperone from human D2R expressed in HEK293 cell membranes incubated for 1 hr by radioligand binding assay
How it was run: (§1)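 Membranes from HEK293 cells stably expressing human D2R (20 µg protein) or D4R (30 µg protein). Buffer: EBSS with 0.2 mM sodium metabisulfite and 0.4 nM [3H]N-methylspiperone. Test compound at 11 half-log dilutions (100 µM–100 pM or 10 µM–10 pM) in 30% DMSO vehicle. Incubated 1 h at room temperature; nonspecific binding with 10 µM butaclamol.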

D(3) dopamine receptor = D(3) dopamine receptor (Homo sapiens, UniProt P35462); assay: Displacement of [3H]N-methylspiperone from human D3R expressed in HEK293 cell membranes incubated for 1 hr by radioligand binding assay
Sequence of D(3) dopamine receptor (P35462 whole entry): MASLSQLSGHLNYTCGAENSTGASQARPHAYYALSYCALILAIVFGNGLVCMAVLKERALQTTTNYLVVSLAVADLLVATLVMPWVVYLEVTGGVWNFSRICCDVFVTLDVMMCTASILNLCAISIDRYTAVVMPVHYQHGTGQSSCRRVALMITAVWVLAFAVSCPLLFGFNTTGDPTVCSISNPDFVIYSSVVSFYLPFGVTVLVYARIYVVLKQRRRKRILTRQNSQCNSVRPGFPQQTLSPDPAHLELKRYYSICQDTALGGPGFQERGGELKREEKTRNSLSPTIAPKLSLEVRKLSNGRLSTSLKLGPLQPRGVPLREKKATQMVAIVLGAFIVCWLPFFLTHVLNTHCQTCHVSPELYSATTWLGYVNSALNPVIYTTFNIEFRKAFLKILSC

D(4) dopamine receptor = target: T2, D(4) dopamine receptor (Homo sapiens, UniProt P21917); assay: Displacement of [3H]N-methylspiperone from human D4R expressed in HEK293 cell membranes incubated for 1 hr by radioligand binding assay; how it was run: as §1
T2 sequence (P21917 whole entry): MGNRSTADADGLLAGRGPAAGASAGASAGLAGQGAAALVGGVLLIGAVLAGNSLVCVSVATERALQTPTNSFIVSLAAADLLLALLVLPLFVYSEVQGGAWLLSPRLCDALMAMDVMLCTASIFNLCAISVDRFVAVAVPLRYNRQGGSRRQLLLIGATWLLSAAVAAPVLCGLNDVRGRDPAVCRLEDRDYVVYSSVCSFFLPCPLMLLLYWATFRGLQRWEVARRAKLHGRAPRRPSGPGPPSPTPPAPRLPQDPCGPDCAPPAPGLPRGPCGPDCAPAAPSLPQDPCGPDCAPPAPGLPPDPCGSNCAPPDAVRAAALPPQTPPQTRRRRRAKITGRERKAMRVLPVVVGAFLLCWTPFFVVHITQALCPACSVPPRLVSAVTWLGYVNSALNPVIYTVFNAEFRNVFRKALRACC

D(2) dopamine receptor [2] = target: T1, D(2) dopamine receptor; assay: Antagonist activity at DRD2 (unknown origin) expressed in HEK293T cells transfected with Galphai1-RLuc8 and gamma2-GFP10 assessed as inhibition of quinpirole-induced Gi1 activation pre-incubated with quinpirole for 10 mins before compound incubation for 10 mins by BRET assay; assay type: cell-based, HEK-293T
How it was run: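 HEK-293T cells co-transfected with Flag-tagged D2 receptor, RLuc8-fused Gαi1, GFP10-fused Gγ and untagged Gβ, using constant total plasmid DNA at various partner ratios. Cells preincubated 10 min with 1 µM quinpirole, then 10 min with test compound. Read-out: BRET as fluorescence at 535 nm after 5 µM coelenterazine 400a.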

[3] = Displacement of [3H]WIN35,428 from human DAT Y156F mutant expressed in COS7 cell membranes incubated for >90 mins by radioligand binding assay; conditions: cos-7
[4] = target: T3, Sodium-dependent dopamine transporter (Homo sapiens, UniProt Q01959); assay: Displacement of [3H]WIN35,428 from wild type human DAT expressed in COS7 cell membranes incubated for >90 mins by radioligand binding assay; parameters: species or system COS-7
T3 sequence (Q01959 whole entry): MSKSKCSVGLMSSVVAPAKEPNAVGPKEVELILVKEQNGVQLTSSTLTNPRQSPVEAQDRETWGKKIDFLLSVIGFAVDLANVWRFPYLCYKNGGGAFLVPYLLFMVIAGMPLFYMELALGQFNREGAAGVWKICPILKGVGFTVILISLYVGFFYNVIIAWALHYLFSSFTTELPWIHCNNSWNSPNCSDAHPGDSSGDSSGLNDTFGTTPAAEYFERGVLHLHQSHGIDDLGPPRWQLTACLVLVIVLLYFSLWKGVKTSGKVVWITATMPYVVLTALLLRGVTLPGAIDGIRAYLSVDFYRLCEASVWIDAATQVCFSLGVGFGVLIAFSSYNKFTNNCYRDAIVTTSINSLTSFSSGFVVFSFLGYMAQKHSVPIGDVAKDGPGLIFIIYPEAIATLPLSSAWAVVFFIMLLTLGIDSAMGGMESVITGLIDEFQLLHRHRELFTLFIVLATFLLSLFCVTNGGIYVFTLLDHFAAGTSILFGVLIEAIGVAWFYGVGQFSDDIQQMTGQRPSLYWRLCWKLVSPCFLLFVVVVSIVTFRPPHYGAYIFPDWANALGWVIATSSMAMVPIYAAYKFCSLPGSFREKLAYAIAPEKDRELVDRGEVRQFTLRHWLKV

[5] = target: T3, Sodium-dependent dopamine transporter; assay: Inhibition of DAT (unknown origin) expressed in COS7 cells assessed as reduction in [3H]DA uptake incubated for 5 mins by beta-scintillation counting method; assay type: cell-based, COS-7
[6] = Stability in mouse liver microsomes assessed as half life at 10 uM in presence of NADPH regenerating system by LC/MS/MS method; assay type: ADME
How it was run: (§2)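 Mouse liver microsomes (0.5 mg/mL) in 100 mM potassium phosphate pH 7.4 with NADPH regenerating system. Compound at 10 µM final; testosterone as positive control. Parent compound loss followed over time by LC/MS/MS on a C18 column with formic acid/acetonitrile gradient.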

[7] = Stability in mouse liver microsomes assessed as compound remaining at 10 uM in absence of NADPH regenerating system measured after 60 mins by LC/MS/MS method; assay type: ADME, microsome; conditions: read-out: Stability
[8] = Stability in mouse liver microsomes assessed as compound remaining at 10 uM in presence of NADPH regenerating system measured up to 70 mins by LC/MS/MS method; assay type: ADME; conditions: read-out: Stability
[9] = Stability in mouse liver microsomes assessed as compound remaining at 10 uM in presence of NADPH regenerating system measured at 60 mins by LC/MS/MS method; assay type: ADME; conditions: read-out: Stability; how it was run: as §2
[10] = Induction of locomotor activity in C57BL/6J mouse assessed as increase in traveled distance every 10 mins at 10 mg/kg, ip; assay type: organism-based; conditions: in vivo
[11] = Induction of locomotor activity in C57BL/6J mouse assessed as increase in traveled distance every 10 mins at 10 to 30 mg/kg, ip; assay type: organism-based; conditions: in vivo
[12] = Induction of locomotor activity in C57BL/6J mouse assessed as increase in traveled distance every 10 mins at 3 and 10 mg/kg, ip; assay type: organism-based; conditions: in vivo

T1 sequence (P14416 whole entry): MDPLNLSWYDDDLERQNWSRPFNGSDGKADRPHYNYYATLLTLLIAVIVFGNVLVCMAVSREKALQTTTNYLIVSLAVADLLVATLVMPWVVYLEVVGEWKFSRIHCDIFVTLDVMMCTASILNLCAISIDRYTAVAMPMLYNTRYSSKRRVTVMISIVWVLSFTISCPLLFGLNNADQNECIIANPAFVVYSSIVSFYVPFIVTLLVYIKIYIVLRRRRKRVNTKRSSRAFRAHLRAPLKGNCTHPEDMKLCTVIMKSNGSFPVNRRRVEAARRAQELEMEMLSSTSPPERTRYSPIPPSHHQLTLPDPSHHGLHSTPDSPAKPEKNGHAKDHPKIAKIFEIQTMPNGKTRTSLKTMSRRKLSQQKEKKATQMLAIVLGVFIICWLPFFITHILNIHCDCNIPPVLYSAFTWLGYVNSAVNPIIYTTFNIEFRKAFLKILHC

| SMILES | Ki (D(2) dopamine receptor [1]) | Ki (D(3) dopamine receptor) | Ki (D(4) dopamine receptor) | IC50 (D(2) dopamine receptor [2]) | Ki [3] | Ki [4] | Ki [5] | half-life at 10 µM ([6]; liver microsomes) | remaining at 1 h, 10 µM [7] | remaining at 70 min, 10 µM [8] | t1/2 ([6]; microsomes, 10 µM) | remaining at 1 h, 10 µM [9] | Activity [10] | Activity [11] | Activity [12] |
| --- | --- | --- | --- | --- | --- | --- | --- | --- | --- | --- | --- | --- | --- | --- | --- |
| CC(O)CN1CCN(CCSC(c2ccc(F)cc2)c2ccc(F)cc2)CC1 (stereo not drawn) | 693 nM | 424 nM | 6300 nM | > 10000 nM | 267 nM | 101 nM | 200 nM | 1 h | > 95% | 50% |  |  |  |  |  |
| [O-][S+](CCN1CCN(CC(O)Cc2ccccc2)CC1)C(c1ccc(F)cc1)c1ccc(F)cc1 (stereo not drawn) | 78.6 nM | 652 nM | 1750 nM | > 10000 nM | 97 nM | 6.5 nM | 12 nM |  | > 95% |  | 0.217 h | 4% | Non-Toxic | Dose-dependent effect |  |
| COC(=O)[C@H]1[C@@H](OC(=O)c2ccccc2)C[C@@H]2CC[C@H]1N2C [COCAINE] |  |  |  |  |  |  |  |  |  |  |  |  |  |  | Dose-dependent effect |
